Measurements: ChEMBL document CHEMBL5055620, “Design, Synthesis, and Structural Characterization of Lysine Covalent BH3 Peptides Targeting Mcl-1” (J Med Chem, 2021)
The source made the active and inactive calls. The calls are words filed in the database; no cut-off is given here. Non-standard residues stand in square brackets, D forms with d. Residues, ends and D or L forms follow the SMILES beside them. ξ: configuration not given here. *: point of attachment. Benzoyl(2-OMe,5-SO2F) = COc1ccc(S(=O)(=O)F)cc1C(=O)*; Benzoyl(3-SO2F) = O=C(c1cccc(S(=O)(=O)F)c1)*; Benzoyl(4-SO2F) = O=C(c1ccc(S(=O)(=O)F)cc1)*; X1 = Cc1ccc(S(=O)(=O)F)cc1C(=O)*; hSer = N[C@@H](CCO)C(=O)O; Nle = CCCC[C@H](N)C(=O)O; Dap = NC[C@H](N)C(=O)O; ξAbu = CCC(N)C(=O)O

Key:
[1] = target: T1, Induced myeloid leukemia cell differentiation protein Mcl-1 (Homo sapiens, UniProt Q07820); assay: Binding affinity to human Mcl-1 assessed as covalent adduct formation by measuring band shift at 100 uM measured after 2 hrs by SDS-PAGE analysis
T1 sequence (Q07820 whole entry, the tested form may be a part): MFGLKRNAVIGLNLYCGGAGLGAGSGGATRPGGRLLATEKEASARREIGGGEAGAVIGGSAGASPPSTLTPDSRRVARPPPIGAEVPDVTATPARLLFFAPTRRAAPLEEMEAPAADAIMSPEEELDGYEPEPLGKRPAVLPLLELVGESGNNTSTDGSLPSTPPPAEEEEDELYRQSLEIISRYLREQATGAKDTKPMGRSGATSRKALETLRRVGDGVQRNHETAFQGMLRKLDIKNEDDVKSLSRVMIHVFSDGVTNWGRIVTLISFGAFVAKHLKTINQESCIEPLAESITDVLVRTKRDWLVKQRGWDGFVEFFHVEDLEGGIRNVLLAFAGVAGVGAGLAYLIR
Summary of the method: (§1)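 Protein (hMcl-1 His-tagged construct, or His-tagged hBfl-1 residues 1–149) at 10 μM was incubated with or without agent at 100 μM for 2 h at room temperature in 25 mM TRIS pH 7.5, 150 mM NaCl, 1 mM DTT. Samples were run on 12% Bis-Tris SDS-PAGE with MOPS running buffer and Coomassie-type stained.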

Bcl-2-related protein A1 = target: T2, Bcl-2-related protein A1 (Homo sapiens, UniProt Q16548); assay: Inhibition of human Bfl-1 (1 to 149 residues) expressed in Rosetta-gami (DE3) using biotinylated-BH3 peptide as substrate measured after 2 hrs by DELFIA displacement assay
T2 sequence (Q16548 whole entry): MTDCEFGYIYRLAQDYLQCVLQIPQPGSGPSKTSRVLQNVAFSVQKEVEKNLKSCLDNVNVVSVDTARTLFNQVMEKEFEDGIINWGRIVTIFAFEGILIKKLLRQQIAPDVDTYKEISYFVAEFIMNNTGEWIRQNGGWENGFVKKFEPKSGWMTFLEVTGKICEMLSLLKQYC

[2] = target: T3, Bcl-2-related protein A1 (Homo sapiens) (UniProt Q16548); assay: Binding affinity to human Bfl-1 assessed as covalent adduct formation by measuring band shift at 100 uM measured after 2 hrs by SDS-PAGE analysis; summary of the method: as §1
T3 sequence (whole entry): T2 sequence (Q16548 whole entry)

[3] = target: T1, Induced myeloid leukemia cell differentiation protein Mcl-1; assay: Degradation of human Mcl-1 in A549 cells assessed as decrease in Mcl-1 protein levels with DMSO for 1 hr by spiking cell lysate assay; format: cell-based
Summary of the method: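 A549 cells (Ham's F-12/GlutaMAX, 10% FBS, PenStrep, 0.5 μg/mL puromycin) were lysed 20 min on ice in Tris pH 7.4/Triton/deoxycholate/SDS/IGEPAL/EDTA buffer with protease and phosphatase inhibitors, then centrifuged. Protein-quantified supernatants were incubated 1 h at 37 °C with DMSO or 100 μM agent. Immunoblot used PVDF, anti-Mcl-1 and anti-β-tubulin (4 °C overnight), and ECL.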

A549 [4] = assay: Induction of decrease in human Mcl-1 level in A549 cells measured up to 100 uM in presence of carfilzomib treated for 2 hrs by Western blot analysis; format: functional, cell-based
Summary of the method: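 A549 cells were treated 2 h with DMSO, 50 or 100 μM agent, with or without 30 min pre-treatment with 1 μM carfilzomib. Lysates were immunoblotted for Mcl-1 and β-tubulin. Densitometry gave Mcl-1 relative to β-tubulin from two independent experiments. Significance was by one-way ANOVA with Dunnett post-test.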

[5] = target: T1, Induced myeloid leukemia cell differentiation protein Mcl-1; assay: Inhibition of human Mcl-1 assessed as inhibition constant by DELFIA displacement assay
Summary of the method: (§2)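 His-tagged hMcl-1 (16 nM) and Eu-N1 anti-6xHis antibody (22.2 ng/well) were pre-bound for 2 h to streptavidin wells coated with biotinylated BIM BH3 peptide (600 ng/mL). Test peptide was then added for 0–40 min at RT, followed by washing, enhancement solution and time-resolved fluorescence at ex 340/em 615 nm. kobs was taken from the slope of % inhibition versus time. Ki and kinact came from a hyperbolic fit of kobs against concentration.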

[6] = target: T1, Induced myeloid leukemia cell differentiation protein Mcl-1; assay: Binding affinity to human Mcl-1 in human A549 cells assessed as denaturation thermal shift at 100 uM by cellular thermal shift assay; format: cell-based
Summary of the method: (§3)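 Cellular thermal shift: one million A549 cells were plated overnight and treated 1 h with 1% DMSO or 100 μM agent. Cells were harvested, protease inhibitors added, and heated 3 min at various temperatures. After lysis, the supernatant was analysed by western blot for Mcl-1.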

[7] = target: T1, Induced myeloid leukemia cell differentiation protein Mcl-1; assay: Inhibition of human Mcl-1 assessed as Kinact by DELFIA displacement assay; summary of the method: as §2
[8] = Stability of the compound in pH 7.4 buffer assessed as intact compound after 3.5 hrs by one-dimensional 1H-NMR analysis; format: physicochemical; conditions: read-out: Stability
[9] = Stability of the compound in pH 7.4 buffer assessed as half life by one-dimensional 1H-NMR analysis; format: physicochemical
[10] = target: T1, Induced myeloid leukemia cell differentiation protein Mcl-1; assay: Binding affinity to human Mcl-1 assessed as covalent adduct formation by measuring increase in molecular weight at 100 uM by mass spectrometry analysis
A549 [11] = assay: Prevention of thermal denaturation of proteins in human A549 cells assessed as rescue of protein level at 100 uM by Western blotting analysis; format: functional, cell-based; summary of the method: as §3
[12] = target: T1, Induced myeloid leukemia cell differentiation protein Mcl-1; assay: Inhibition of human Mcl-1 (172 to 323 residues) expressed in Escherichia coli BL21 using biotinylated-BH3 peptide as substrate measured after 2 hrs by DELFIA displacement assay

In the case of `CC[C@H](C)[C@H](NC(=O)[C@H](CCCNC(=N)N)NC(=O)[C@H](CCCNC(=N)N)NC(=O)[C@H](CC(C)C)NC(=O)[C@H](CCC(N)=O)NC(=O)[C@H](CCC(=O)O)NC(=O)[C@H](C)NC(=O)[C@@H](NC(=O)[C@H](CNC(=O)c1cc(S(=O)(=O)F)ccc1OC)NC(C)=O)[C@@H](C)CC)C(=O)NCC(=O)N[C@@H](CC(=O)O)C(=O)N[C@@H](CCCNC(=N)N)C(=O)N[C@@H](Cc1ccccc1)C(N)=O` (Ac-[Dap](Benzoyl(2-OMe,5-SO2F))IAEQLRRIGDRF-NH2), the Activity [1] is reported as “Active”, the IC50 (Bcl-2-related protein A1) is reported as greater than 250 nM and the Activity [2] is reported as “inactive”. The Activity [3] was “inactive”, the Activity (A549 [4]) was “Active” and the Ki [5] was 17 nM. For the same compound, the Activity [6] was “inactive”, the Kinact [7] was 0.943 min⁻¹ and the remaining at 3.5 h [8] was 100%. For the same compound, the half-life [9] was greater than 3.5 h, the Activity [10] was “Active” and the Activity (A549 [11]) was “inactive”. It also gave an IC50 [12] of 23.6 nM.
With `CC[C@H](C)[C@H](NC(=O)[C@H](CCCNC(=N)N)NC(=O)[C@H](CCCNC(=N)N)NC(=O)[C@H](CC(C)C)NC(=O)[C@H](CCC(N)=O)NC(=O)[C@H](CCC(=O)O)NC(=O)[C@H](C)NC(=O)[C@@H](NC(=O)[C@H](CNC(=O)c1cccc(S(=O)(=O)F)c1)NC(C)=O)[C@@H](C)CC)C(=O)NCC(=O)N[C@@H](CC(=O)O)C(=O)N[C@@H](CCCNC(=N)N)C(=O)N[C@@H](Cc1ccccc1)C(N)=O` (Ac-[Dap](Benzoyl(3-SO2F))IAEQLRRIGDRF-NH2) the IC50 (Bcl-2-related protein A1) was greater than 400 nM and the IC50 [12] was 23 nM.
For `CC[C@H](C)[C@H](NC(=O)[C@H](CCCNC(=N)N)NC(=O)[C@H](CCCNC(=N)N)NC(=O)[C@H](CC(C)C)NC(=O)[C@H](CCC(N)=O)NC(=O)[C@H](CCC(=O)O)NC(=O)[C@H](C)NC(=O)[C@@H](NC(=O)[C@H](CNC(=O)c1ccc(S(=O)(=O)F)cc1)NC(C)=O)[C@@H](C)CC)C(=O)NCC(=O)N[C@@H](CC(=O)O)C(=O)N[C@@H](CCCNC(=N)N)C(=O)N[C@@H](Cc1ccccc1)C(N)=O` (Ac-[Dap](Benzoyl(4-SO2F))IAEQLRRIGDRF-NH2), the IC50 (Bcl-2-related protein A1) was greater than 5000 nM and the IC50 [12] was 94 nM.
In the case of `CC[C@H](C)[C@H](NC(=O)[C@H](CCCNC(=N)N)NC(=O)[C@H](CCCNC(=N)N)NC(=O)[C@H](CC(C)C)NC(=O)[C@H](CCC(N)=O)NC(=O)[C@H](CCC(=O)O)NC(=O)[C@H](C)NC(=O)[C@@H](NC(=O)[C@H](CNC(=O)c1cc(S(=O)(=O)F)ccc1C)NC(C)=O)[C@@H](C)CC)C(=O)NCC(=O)N[C@@H](CC(=O)O)C(=O)N[C@@H](CCCNC(=N)N)C(=O)N[C@@H](Cc1ccccc1)C(N)=O` (Ac-[Dap](X1)IAEQLRRIGDRF-NH2), the Activity [1] is reported as “Active”, the IC50 (Bcl-2-related protein A1) is reported as greater than 1000 nM and the Activity [2] is reported as “inactive”. For the same compound, the Ki [5] was 37 nM, the Kinact [7] was 1.16 min⁻¹ and the remaining at 3.5 h [8] was greater than 80%. The half-life [9] was greater than 3.5 h, the Activity [10] was “Active” and the Activity (A549 [11]) was “inactive”. For the same compound, the IC50 [12] was 19.1 nM.
With `CCCC[C@H](NC(=O)[C@H](C)NC(=O)[C@H](CC(=O)O)NC(=O)CNC(=O)[C@@H](NC(=O)[C@H](CCCNC(=N)N)NC(=O)[C@H](CCCNC(=N)N)NC(=O)[C@H](CC(C)C)NC(=O)[C@H](C)NC(=O)[C@H](CCC(N)=O)NC(=O)[C@H](C)NC(=O)[C@@H](NC(=O)[C@H](C)N)[C@@H](C)CC)[C@@H](C)CC)C(=O)O` (H-AIAQALRRIGDA[Nle]-OH) the IC50 [12] was 1600 nM.
`CCC(NC(=O)[C@H](CCC(N)=O)NC(=O)[C@H](C)NC(=O)[C@@H](NC(=O)[C@H](C)N)[C@@H](C)CC)C(=O)N[C@@H](CC(C)C)C(=O)N[C@@H](CCCNC(=N)N)C(=O)N[C@@H](CCCNC(=N)N)C(=O)N[C@H](C(=O)NCC(=O)N[C@@H](CC(=O)O)C(=O)N[C@@H](C)C(=O)N[C@@H](Cc1ccccc1)C(=O)O)[C@@H](C)CC` (stereo partly specified) (H-AIAQ[ξAbu]LRRIGDAF-OH) gave an IC50 [12] of 1300 nM.
With `CC[C@H](C)[C@H](NC(=O)[C@H](CCCNC(=N)N)NC(=O)[C@H](CCCNC(=N)N)NC(=O)[C@H](CC(C)C)NC(=O)[C@H](CCO)NC(=O)[C@H](CCC(N)=O)NC(=O)[C@H](C)NC(=O)[C@H](CC(C)C)NC(=O)[C@H](C)N)C(=O)NCC(=O)N[C@@H](CC(=O)O)C(=O)N[C@@H](C)C(=O)N[C@@H](Cc1ccccc1)C(=O)O` (H-ALAQ[hSer]LRRIGDAF-OH) the IC50 [12] was 3000 nM.
With Ac-AIAEALRRIGDAF-NH2 the IC50 [12] was 261 nM.
H-AIAEQLRRIGDAF-NH2 gave an IC50 [12] of 313 nM.
With H-AIAQALRRIGDAF-OH the IC50 [12] was 2200 nM.
With H-AIAQALRRIGDAL-OH the IC50 [12] was 1200 nM.
In the case of H-AIAQALRRIGDAY-OH, the IC50 [12] is reported as greater than 3600 nM.
Compound H-ALAQALREIGDAR-OH has an IC50 [12] greater than 10000 nM.
